For 97 compounds, cytotoxicity results are on record in ChEMBL document CHEMBL4513216, “Probing the Open Global Health Chemical Diversity Library for Multistage-Active Starting Points for Next-Generation Antimalarials” (ACS Infect Dis, 2020).

This data set in a line: Toxicity liver stage against HepG2, at 10uM. The format is cell-based. On the set-up: test concentration 10 uM, cell line HepG2-A16-CD81EGFP. To be noted: human, HepG2-A16-CD81EGFP cells; read-out: INHIBITION
The procedure, abridged:
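Uninfected HepG2-A16-CD81EGFP cells, 3 × 10^3 per well, 1536-well, plated on prespotted compound at 10 μM final, parasite-free screening media added to match infected plates; puromycin 10 μM positive, DMSO 0.5% negative; run in parallel with 48 h PbLuc assay at 37 °C, 5% CO2; viability by CellTiter-Glo luminescence, normalized to controls.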

Turning to `CC(C)Cc1cc(C(=O)NCCN2CCCS2(=O)=O)[nH]n1`, the cytotoxicity at 10 µM is -7.39%.

As to `CCN1C(=O)CCC12CCN(S(=O)(=O)c1ccc(C#N)cc1)CC2`, the cytotoxicity at 10 µM was 1.82%.

On to `Clc1ccc(-c2nnc([C@H]3CCN(C4CCCCC4)C3)o2)cc1`, for which the cytotoxicity at 10 µM is -120%.

As to `CCn1cc(CN2CCCC(c3[nH]ncc3S(C)(=O)=O)C2)cn1` (configuration not stated), the cytotoxicity at 10 µM was found to be 6.5%.

Turning to `COc1ccc2c(c1)CC(C1CCOCC1)N(C(=O)c1ccnn1C)C2` (configuration not stated), the cytotoxicity at 10 µM was -0.516%.

`c1csc(-c2noc(CCCN3CCCC3Cn3cncn3)n2)c1` (configuration not stated): the cytotoxicity at 10 µM was -24.2%.

Turning to `O=S(=O)(N1CCN(CC2CC2)CC1)N1CCCC1c1ccco1` (configuration not stated), the cytotoxicity at 10 µM turned out to be 1.24%.

Take `O=C(c1cocn1)N1CCC2(CC1)COC(COCc1ccccn1)C2` (configuration not stated): the cytotoxicity at 10 µM is -116%.

Consider `COc1ccccc1OC1CN(C(=O)Cc2c(C)nc(N)nc2C)C1`, for which the cytotoxicity at 10 µM turned out to be 0.866%.

On to `c1cnc(N2CCc3onc(CN4CCOCC4)c3C2)cn1`, for which the cytotoxicity at 10 µM is 14.1%.

Take `COc1ccc(OC)c(C(=O)N2CCC(Nc3cccnc3)CC2)c1`: the cytotoxicity at 10 µM was -138%.

For the compound `CCc1nc(CC(=O)N2CCCC2Cn2cccn2)cs1` (configuration not stated), the cytotoxicity at 10 µM was -2.6%.

For `CCOc1ncccc1Cn1cc(-c2nccn2C)nn1`, the cytotoxicity at 10 µM is -1.38%.

For the compound `CN1CCN(c2ccc(NC(=O)c3ccoc3)c(C(F)(F)F)c2)CC1`, the cytotoxicity at 10 µM was -4.1%.

Regarding `O=C(NCCN1CCNC1=O)c1cc(-c2ccc(O)cc2)n[nH]1`, the cytotoxicity at 10 µM came to 6.27%.

As for `Cn1cccc1C(=O)N1C[C@@H]2C[C@@H](c3nnc(C4CC4)o3)O[C@@H]2C1`, the cytotoxicity at 10 µM was -112%.

As to `CNc1nc2ncc(Cl)cc2cc1C#N`, the cytotoxicity at 10 µM was found to be 5.05%.

For `Clc1ccc(OCCNC2(c3ccc(Br)cc3)CCOCC2)cc1`, the cytotoxicity at 10 µM turned out to be 2.67%.

Take `CCn1ccnc1CN1CCN(CC(=O)NC(C)(C#N)C2CC2)CC1` (configuration not stated): the cytotoxicity at 10 µM was -8.24%.

As to `Cc1ccc(CN2CCc3ncnc(-c4ccoc4)c3CC2)o1`, the cytotoxicity at 10 µM came to 0.968%.

As for `Cc1nc(-c2noc3ccc(C(=O)NCCN4CCOCC4)cc23)co1`, the cytotoxicity at 10 µM came to 15%.

Regarding `Cc1occc1C(=O)N1C[C@@H]2CCCO[C@@H]2[C@H](NS(C)(=O)=O)C1`, the cytotoxicity at 10 µM is -95.3%.

For the compound `CC(C)(C)CN1CCCC2(CCN(C(=O)c3cn[nH]c3)C2)C1` (configuration not stated), the cytotoxicity at 10 µM worked out at 2.87%.

With `NC(=O)NCC1CCCCN1C(=O)c1cc(F)cc(F)c1` (configuration not stated), the cytotoxicity at 10 µM was -8.15%.

`CCN(CC)CC(=O)NCCc1csc(N2CCCC2)n1`: the cytotoxicity at 10 µM turned out to be 8.55%.

Regarding `Cc1cc(C)c(S(N)(=O)=O)cc1C(=O)NCCN1CCC(C)CC1`, the cytotoxicity at 10 µM was -0.77%.

In the case of `O=C(Nc1ccc(CCN2CCOCC2)cc1)C1CCCC1`, the cytotoxicity at 10 µM was -16%.

Regarding `Cc1ccc(C2CSCCN2CC(=O)N2CCOCC2)cc1` (configuration not stated), the cytotoxicity at 10 µM was 9.04%.

On to `Cc1nn(C)c(N(C)C)c1CNCc1nnc2n1CCCCC2`, for which the cytotoxicity at 10 µM was -5.68%.

Regarding `CCOCCN1CCN(CC(=O)NC2(C#N)CCCC2)CC1C` (configuration not stated), the cytotoxicity at 10 µM was 5.33%.

On to `O=C1CCCN1CCC1CCN(C2CCC3(CCNCC3)CC2)CC1`, for which the cytotoxicity at 10 µM came out at 10.9%.

On to `Cc1cnn(CC2CCCN2CCCc2nc3ccccc3o2)c1` (configuration not stated), for which the cytotoxicity at 10 µM was -6.19%.

With `Cc1nc(CC(=O)N2CCN(C)CC2c2ccccc2)cs1` (configuration not stated), the cytotoxicity at 10 µM was 3.49%.

Consider `CCN1CCOCC12CCN(C(=O)C1CCC1)CC2`, for which the cytotoxicity at 10 µM is -1.39%.

`Cc1nc(N2CCOCC2)nc2c1COCC21CCN(CC2CC2)C1` (configuration not stated): the cytotoxicity at 10 µM was -116%.

As to `COc1ccc(Cl)cc1NC(=O)CNc1ccn(CC(N)=O)n1`, the cytotoxicity at 10 µM stood at 13.6%.

With `CC(=O)c1c(F)cccc1N1CCC(NS(=O)(=O)c2ccccc2)CC1`, the cytotoxicity at 10 µM turned out to be 53.4%.

On to `Cc1nc[nH]c1CN1CCN(C(=O)c2cccs2)[C@H]2CS(=O)(=O)C[C@H]21`, for which the cytotoxicity at 10 µM is -0.0714%.

Take `Cc1cc(NC(=O)NCCc2ccccc2)n(C)n1`: the cytotoxicity at 10 µM is -9.19%.

Consider `Cc1cc(N2CCOCC2)nc(N(C)CCO)c1C#N`, for which the cytotoxicity at 10 µM is 2.17%.

`FC(F)(F)Oc1cccc(CNC[C@H]2Cn3ccnc3CO2)c1`: the cytotoxicity at 10 µM stood at 2.21%.

In the case of `N[C@@H]1CCN(Cc2cc(-c3ccccc3OC(F)(F)F)no2)C[C@H]1O`, the cytotoxicity at 10 µM amounted to 2.42%.

For `Cn1ccc(C2CCCCN2C(=O)c2cccc(-n3cccn3)c2)n1` (configuration not stated), the cytotoxicity at 10 µM is -0.874%.

With `CC(SCC(=O)NC(N)=O)c1ccc(Cl)cc1` (configuration not stated), the cytotoxicity at 10 µM turned out to be 4.86%.

For `Cc1ccc(-c2noc(CN3CCOC(Cn4cccn4)C3)n2)cc1` (configuration not stated), the cytotoxicity at 10 µM was -5.98%.

Take `CC(C)(C)OC(=O)N1CC(CC(=O)NCc2ccsc2)C1`: the cytotoxicity at 10 µM was 5.18%.

As for `Cc1cnccc1N1CCN(c2nccc(CCC(F)(F)F)n2)CC1`, the cytotoxicity at 10 µM is 4.91%.

On to `Cc1ccc(C(=O)NCCC2CN(c3cnn(C)c(=O)c3)CCO2)s1` (configuration not stated), for which the cytotoxicity at 10 µM is -1.38%.

With `COCCC(=O)N(Cc1cccnc1)CC1CCN(C2CCCC2)CC1`, the cytotoxicity at 10 µM is -5%.

In the case of `Cc1noc([C@@H]2CCO[C@@H]3CCN(Cc4cccs4)C[C@@H]32)n1`, the cytotoxicity at 10 µM is -74.6%.

In the case of `CCCN(Cc1cnc2ccccc2n1)Cc1ccccc1OC`, the cytotoxicity at 10 µM was -40.1%.

For `Cc1cc(NC(=O)c2ccc(F)cc2F)n(C)n1`, the cytotoxicity at 10 µM is -2.18%.

As to `Clc1ccc(C(CNCc2ccncc2)n2cccn2)cc1` (configuration not stated), the cytotoxicity at 10 µM was 6.73%.

As for `Cn1cnnc1CCNC(=O)c1cnn(Cc2ccccc2)c1`, the cytotoxicity at 10 µM is -0.722%.

Take `O=S(=O)(Cc1ccccc1F)NC(CO)c1ccco1` (configuration not stated): the cytotoxicity at 10 µM was found to be 6.6%.

With `CNC(=O)C(C)CN(C)C(=O)Nc1cc(F)cc(Br)c1` (configuration not stated), the cytotoxicity at 10 µM turned out to be 4.25%.

Regarding `CS(=O)(=O)CCCN1CCN(C(C#N)c2ccccc2)CC1` (configuration not stated), the cytotoxicity at 10 µM was -3.14%.

Take `CC(C)c1cc(CSCCC(=O)O)no1`: the cytotoxicity at 10 µM was -7.52%.

Regarding `Cc1cc(C)cc(C(=O)Nc2ccc(CC3CC(=O)NC3=O)cc2)c1` (configuration not stated), the cytotoxicity at 10 µM was -3%.

In the case of `Cc1ccccc1CN1CC[C@H](c2nnc(-c3cncn3C)o2)C1`, the cytotoxicity at 10 µM amounted to 5.08%.

Regarding `Cc1nc(C(C)C)ncc1C(=O)N1CCC(c2ccccc2C(=O)O)C1` (configuration not stated), the cytotoxicity at 10 µM turned out to be 1.93%.

As for `Cn1cc(S(=O)(=O)N(CC(F)(F)F)C2CC2)cc1C(N)=O`, the cytotoxicity at 10 µM is -5.02%.

In the case of `Fc1cccnc1O[C@H]1CN(Cc2ccoc2)[C@@H]2CCCO[C@H]12`, the cytotoxicity at 10 µM is -0.908%.

As for `CC(C)N(C)C(=O)C1CCC2(CCNCC2)O1` (configuration not stated), the cytotoxicity at 10 µM was -129%.

For `CC(C)c1nc(C2CCCN(C(=O)c3cccc4c3OCO4)C2)no1` (configuration not stated), the cytotoxicity at 10 µM is -12%.

Consider `CN(C(=O)CCc1cccs1)C1CCCN(C2Cc3ccccc3C2)C1` (configuration not stated), for which the cytotoxicity at 10 µM is -4.49%.

Turning to `CC(=O)Nc1nc(CN2CCOC(Cn3cccn3)C2)cs1` (configuration not stated), the cytotoxicity at 10 µM is -5.69%.

`Cc1c[nH]c(CN(C)C(C(=O)O)c2c(F)cccc2Cl)n1` (configuration not stated): the cytotoxicity at 10 µM was -41.7%.

Regarding `COCCN1CCC2(CC1)CC(COC)N(c1ncccn1)C2` (configuration not stated), the cytotoxicity at 10 µM is -3.53%.

`Cn1cc(S(=O)(=O)NCC2CCN(C(=O)Oc3ccccc3)CC2)cn1`: the cytotoxicity at 10 µM was -8.36%.

In the case of `CC(C)(N)C(=O)N1CCCC1c1cncc(Oc2ccc(F)cc2)n1` (configuration not stated), the cytotoxicity at 10 µM came to 1.11%.

Regarding `CC(C)=CCn1ncc(N2CCOCC2)cc1=O`, the cytotoxicity at 10 µM is -9.96%.

With `Cc1nccn1CCC(=O)N1CCCN(CCCc2ccccc2)CC1`, the cytotoxicity at 10 µM is -13.6%.

`CN(C)CC1CN(CC(=O)N2CCc3ccccc32)CCO1` (configuration not stated): the cytotoxicity at 10 µM was -1.61%.

Regarding `CCCOc1c(Cl)cc(C(=O)N2CCOC23CCN(C)CC3)cc1Cl`, the cytotoxicity at 10 µM worked out at 8.17%.

For the compound `Cc1cc(CN(CC(N)=O)CC(C)C)no1`, the cytotoxicity at 10 µM stood at 3.72%.

For the compound `Cc1ccc(N2CCC3(CCN(C(=O)c4ccnnc4)CC3)CC2)nn1`, the cytotoxicity at 10 µM was determined as 3.94%.

Regarding `c1ccc(-c2nc3c(c(NCCn4ccnn4)n2)CCNCC3)nc1`, the cytotoxicity at 10 µM is -51.1%.

With `Cc1cnc(CN(C)C2CCN(Cc3nc4ccccc4s3)C2)o1` (configuration not stated), the cytotoxicity at 10 µM is -7.97%.

As to `Cc1cccc(CN2C[C@@H]3COC[C@]3(CNC(=O)c3ccno3)C2)n1`, the cytotoxicity at 10 µM is 3.84%.

In the case of `COCCN1C[C@@H](C)[C@@]2(COCCN(C(=O)Cc3ccccc3)C2)C1`, the cytotoxicity at 10 µM is -12.4%.

Turning to `CC(C)C1=NOC(c2nc(Cc3ccccc3)no2)C1` (configuration not stated), the cytotoxicity at 10 µM is -3.94%.

Take `CCC(CC)c1cc(CNC(=O)N2CCOC(C)C2)on1` (configuration not stated): the cytotoxicity at 10 µM stood at 0.433%.

`CC(=O)NCC(=O)N1CCc2[nH]c(-c3ccccc3)nc2C1`: the cytotoxicity at 10 µM was -0.591%.

Take `Cc1nnc(NC(=O)CN2CCc3c(nc(C(C)C)n3C)C2)s1`: the cytotoxicity at 10 µM was -1.94%.

Regarding `N#Cc1ccc(OCCCN2CCOC(Cn3cncn3)C2)cc1` (configuration not stated), the cytotoxicity at 10 µM was -0.0581%.

For the compound `CN(Cc1cccc(O)c1)Cc1cnn(C)c1`, the cytotoxicity at 10 µM is -0.198%.

As to `CN(C)C(=O)CN1CCO[C@H]2CN(c3ccccn3)C[C@H]21`, the cytotoxicity at 10 µM came out at 8.16%.

As to `N#Cc1ncn(CCC(=O)Nc2cccc(Cl)c2)n1`, the cytotoxicity at 10 µM is -152%.

Consider `COc1ccc(CN2CC[C@@H](O)[C@@H]2Cc2ccccc2)cc1`, for which the cytotoxicity at 10 µM was determined as 4.49%.

In the case of `COC(=O)CCCNC(=O)N1CCc2c(F)ccc(F)c2C1`, the cytotoxicity at 10 µM was -11.2%.

Take `COC(=O)CNC(=O)c1ccc(OC2CCN(S(C)(=O)=O)CC2)c(Cl)c1`: the cytotoxicity at 10 µM was -4.52%.

For the compound `Cc1cc(C2CCCN2Cc2ccc(S(=O)(=O)N3CCCC3)o2)on1` (configuration not stated), the cytotoxicity at 10 µM is -11.9%.

In the case of `CCOC(C)C(=O)NCCNS(C)(=O)=O` (configuration not stated), the cytotoxicity at 10 µM is -5.29%.

Turning to `CCn1ncc(CN2CCCC(n3c(=O)oc4ccccc43)C2)c1C` (configuration not stated), the cytotoxicity at 10 µM is 1.83%.

Take `COc1ccccc1CC(C)CC(=O)O` (configuration not stated): the cytotoxicity at 10 µM was found to be 12.9%.

In the case of `O=C(NCCn1nc2ccccn2c1=O)c1cc[nH]n1`, the cytotoxicity at 10 µM turned out to be 3.45%.
